Assay results taken from ChEMBL document CHEMBL4028805, “Phenylthiazole Antibacterial Agents Targeting Cell Wall Synthesis Exhibit Potent Activity in Vitro and in Vivo against Vancomycin-Resistant Enterococci” (J Med Chem, 2017).
Converted amounts (≈) assume the structure as drawn. The source made the active and inactive calls. No cut-off for these calls is given here.

What was measured:
[1] = Induction of proton motive force collapse in Escherichia coli inverted membrane vesicle in presence of ATP-driven PMF generation system by ACMA-based fluorescence assay; assay type: functional, cell membranes
Method in brief: (§1)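 E. coli inverted membrane vesicles (0.1 mg/mL membrane protein) with 2 μM ACMA and 0.5 mM ATP or succinate, in 10 mM HEPES-KOH, 5 mM MgSO4, 100 mM KCl, pH 7.5. Proton gradient followed by ACMA fluorescence (ex 410/em 480 nm). EC50 taken from dose-response curves. CCCP used as reference uncoupler.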

[2] = Induction of proton motive force collapse in Escherichia coli inverted membrane vesicle in presence of succinate/O2-driven PMF generation system by ACMA-based fluorescence assay; assay type: functional, cell membranes; method in brief: as §1
[3] = system: Enterococcus faecalis; test: Bactericidal activity against vancomycin-resistant Enterococcus faecalis clinical isolates after 18 to 22 hrs by broth microdilution method; assay type: functional
Method in brief: (§2)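 MBC follows the broth microdilution MIC. 5 μL aliquots spotted onto TSA (E. faecalis) or BHI agar (E. faecium), incubated 37 °C for 18–22 h. MBC is the concentration giving >99% reduction in bacterial count. MBC50 is the value for 50% of isolates.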

[4] = system: Enterococcus faecalis; test: Antibacterial activity against vancomycin-resistant Enterococcus faecalis clinical isolates after 18 to 22 hrs by broth microdilution method; assay type: functional
Method in brief: (§3)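 CLSI broth microdilution against panels of enterococcal isolates. E. faecalis grown in TSB, E. faecium in BHI, 37 °C for 18–22 h. MIC is the lowest concentration without visible growth. MIC50 is the value inhibiting 50% of isolates in each group.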

[5] = system: Bacillus subtilis; test: Antibacterial activity against Bacillus subtilis assessed as pool of membranes at 5 times MIC after 2 hrs in presence of methylsulfonyl methane by phase contrast microscopic analysis; assay type: functional
Method in brief: (§4)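 B. subtilis grown in LB at 37 °C to OD600 ~0.2, then treated at 5 × MIC with MSM for osmotic stabilisation. At 2 h, stained with FM 4-64 (1 μg/mL), DAPI (1 μg/mL) and SYTOX Green (1 μg/mL). Imaged by deconvolution fluorescence and phase contrast microscopy.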

[6] = system: Enterococcus faecalis; test: Antibacterial activity against vancomycin-resistant Enterococcus faecalis HM-201 infected in Caenorhabditis elegans AU37 assessed as reduction in bacterial burden at 20 ug/ml after 18 hrs by CFU-based […] analysis relative to control; assay type: functional
Method in brief: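 C. elegans AU37 adults infected on an E. faecalis HM-201 lawn for 2 h, washed in M9, 20–25 worms per well. Treated in triplicate with 20 μg/mL, with water as negative control. Worms washed, lysed with silicon carbide by vortexing, diluted serially and plated on TSA with 50 μg/mL gentamicin. CFU counted after 18 h at 37 °C and expressed as % reduction versus untreated worms.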

[7] = system: Enterococcus faecalis; test: Antibacterial activity against Enterococcus faecalis clinical isolates after 18 to 22 hrs by broth microdilution method; assay type: functional; method in brief: as §3
[8] = system: Enterococcus faecium; test: Antibacterial activity against vancomycin-resistant Enterococcus faecium clinical isolates after 18 to 22 hrs by broth microdilution method; assay type: functional; method in brief: as §3
[9] = system: Bacillus subtilis; test: Antibacterial activity against Bacillus subtilis assessed as bending of cells at 5 times MIC after 2 hrs in presence of methylsulfonyl methane by phase contrast microscopic analysis; assay type: functional; method in brief: as §4
[10] = system: Enterococcus faecium; test: Bactericidal activity against Vancomycin-resistant Enterococcus faecium clinical isolates after 18 to 22 hrs by broth microdilution method; assay type: functional; method in brief: as §2
[11] = system: Enterococcus faecium; test: Antibacterial activity against Enterococcus faecium clinical isolates after 18 to 22 hrs by broth microdilution method; assay type: functional
Method in brief: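 Enterococcus faecium grown in BHI. MIC by CLSI broth microdilution, 37 °C for 18–22 h. Lowest concentration with no visible growth taken as MIC, reported as MIC50 across the isolates.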

[12] = system: Bacillus subtilis; test: Antibacterial activity against Bacillus subtilis assessed as misshapen cells at 5 times MIC after 2 hrs in presence of methylsulfonyl methane by phase contrast microscopic analysis; assay type: functional; method in brief: as §4
[13] = system: Enterococcus faecalis; test: Inhibition of UPPP-mediated peptidoglycan biosynthesis in Enterococcus faecalis NR-31975 assessed as accumulation of UDP-N-acetylmuramyl-pentapeptide at 10 times MIC after 30 mins by HPLC-MS analysis
Method in brief: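 Pellets boiled 30 min. UDP-N-acetylmuramyl-pentapeptide measured by HPLC-TOF MS on a phenyl column, 5–20% acetonitrile/0.1% formic acid gradient, positive ESI.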

SMILES | EC50 [1] [nM] | EC50 [2] [nM] | MBC50 [3] [µg/mL] | MIC50 [4] [µg/mL] | Activity [5] | Activity [6] | MIC50 [7] [µg/mL] | MIC50 [8] [µg/mL] | Activity [9] | MBC50 [10] [µg/mL] | MIC50 [11] [µg/mL] | Activity [12] | inhibition [13]
N#CC(C#N)=NNc1cccc(Cl)c1 [CARBONYL CYANIDE M-CHLOROPHENYLHYDRAZONE] | 400 | 200 |  |  |  |  |  |  |  |  |  |  | 
CN[C@H](CC(C)C)C(=O)N[C@H]1C(=O)N[C@@H](CC(N)=O)C(=O)N[C@H]2C(=O)N[C@H]3C(=O)N[C@H](C(=O)N[C@H](C(=O)O)c4cc(O)cc(O)c4-c4cc3ccc4O)[C@H](O)c3ccc(c(Cl)c3)Oc3cc2cc(c3O[C@@H]2O[C@H](CO)[C@@H](O)[C@H](O)[C@H]2O[C@H]2C[C@](C)(N)[C@H](O)[C@H](C)O2)Oc2ccc(cc2Cl)[C@H]1O [VANCOMYCIN] |  |  | >64 | > 64 | Active | inactive | 1 (≈ 0.69 µM) | > 64 | Active | >64 | 1 (≈ 0.69 µM) | Active | Active
